Bioassay records (PubChem BioAssay)
Scp1 inh: Scp-1 (human) phosphatase inhibition | 0.88% of 340,000 active | AID 493091 | Recombinant Scp1, phosphopeptide, malachite green phosphate absorbance | Q9GZU7 | inhibition, % at 20 µM;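 active means inhibition above about 50% at 20 µM, limit read from the data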
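System: SCP-1 catalytic domain; Reagent: Phospho 17-mer peptide substrate; Doses: one concentration, 20 µM, with 1.0% DMSO; Incubation: 45 min room-temperature reaction, 5 min colour, 30 min stabiliser; Signal: Phosphate-binding colour reagent, absorbance read at 630 nm.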
STEP inh: blocks human striatal-enriched tyrosine phosphatase | P54829 | recombinant STEP, OMFP fluorogenic substrate, fluorescence | inhibition, % at 20 µM | 0.25% of 360,000 active | AID 588621;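 active means inhibition at 20 µM, scaled per plate between control wells, above about 37%, limit read from the data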
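Assay system: isolated STEP enzyme / Timing: 20 min at room temperature, dark / Doses: 20 µM, 1% DMSO / Technique: fluorescence intensity, excitation 480 nm, emission 540 nm / Reagent: fluorogenic phosphatase substrate OMFP at 25 µM final / Measure: percent inhibition scaled to no-enzyme and uninhibited-enzyme controls, plate-pattern corrected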
DNMT1 inh: blocks human DNA methyltransferase DNMT1 | P26358 | DNMT1 molecular beacon, Hinp1I cleavage, fluorescence | inhibition (reported as % activation of signal), % at 10 µM | 0.83% of 360,000 active | AID 588458; in the data active means inhibition above about 50%
SUMO1-SIM PPI: SUMO1-SIM interaction modulation; 0.33% of 360,000 active; inhibition, % at 20 µM; AID 602429; P63165; SUMO1 binding to a labelled peptide, TR-FRET, 1 h; in the data active means inhibition above about 37%
LMPTP block: blocks human LMPTP phosphatase | inhibition, % at 20 µM | AID 651560 | recombinant LMPTP-A, OMFP fluorogenic substrate, fluorescence intensity | 0.22% of 360,000 active;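 active means compounds that cut the enzyme signal by at least half of the control window in the single-dose screen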
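Material: LMPTP-A; amount: 0.625 nM enzyme; doses: single 20 µM dose; times: reaction 50 min, room temperature, dark; technique: fluorescence intensity of OMFP turnover product; benchmarks: no-enzyme and uninhibited controls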
DNMT1 interf DR: counter-screen for DNMT1 inhibitors: spectral interference, dose response | shares compounds with DNMT1 inh | IC50, µM | molecular beacon fluorescence | AID 602382 | 200 tested, under 10 active; call rule not given here
DNMT1 confirm: DNMT1 inhibition confirmation, single concentration; DNMT1 molecular beacon HinP1I cleavage, fluorescence; inhibition, % at 10 µM; 8% of 2,300 active; shares compounds with DNMT1 inh;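 active means average inhibition of at least 30% in the single-concentration confirmation test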
Beacon interf: beacon fluorescence artifact counter-screen | 1% of 2,300 active | AID 602387 | activation (fluorescence interference), % at 10 µM | shares compounds with DNMT1 inh | DNMT1 molecular beacon spectral interference counterscreen, fluorescence 485/520;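 active means activation of at least 30% at 10 µM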;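 further: DNMT1 catalytic domain with a HinP1I cleavage step and a FAM/dabcyl DNA beacon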
Of the large screens only hits and unclear results are named; the others gave an inactive call (follow-up assays come after a bar, where shown). A selection: hits, their analogues and other compounds. The true share with any hit is near 1.7%.

COC(=O)c1ccccc1NC(=O)CCS(=O)(=O)c1ccc(Br)cc1	Scp1 inh 80, DNMT1 inh 90 | DNMT1 interf DR inactive | DNMT1 confirm 95 | Beacon interf inactive
CCCC(=O)O[C@]1(C(=O)COC(C)=O)CC[C@H]2[C@@H]3C[C@H](F)C4=CC(=O)C=C[C@]4(C)[C@@]3(F)[C@@H](O)C[C@@]21C	none
CC(CNC(=O)CCc1nnc2ccc(N3CCC4(CC3)OCCO4)nn12)c1ccccc1 (configuration not stated)	none
COc1ccccc1CNC(=O)CSc1ccsc1[N+](=O)[O-]	none
COc1ccc(NC(=O)c2cc(-c3ccco3)nc3ccccc23)cc1S(=O)(=O)N1CCOCC1	Scp1 inh 85, DNMT1 inh 64 | DNMT1 confirm inactive | Beacon interf inactive
CC12CCC(C(=NO)C1=O)C2(C)C (configuration not stated)	none
CCOc1ccc(NC(=O)CCS(=O)(=O)c2ccc(Br)cc2)cc1	DNMT1 inh 84, SUMO1-SIM PPI 48 | DNMT1 confirm inactive | Beacon interf inactive
CCNC(=O)N(C)c1c(CC)nc2ccc(C(=O)N3CCN(S(=O)(=O)CC)CC3)cn12	DNMT1 inh 53 (no result: Scp1 inh) | DNMT1 confirm inactive | Beacon interf inactive
COc1ccc(CCN2CC(C(=O)OCC(=O)Nc3c(C)nn(-c4ccccc4)c3C)CC2=O)cc1OC (configuration not stated)	DNMT1 inh 85.9 | DNMT1 confirm inactive | Beacon interf inactive
Cc1ccc(N2N=C(C(=O)O)CCC2=O)cc1Cl	none
O=C(NCC1CCCO1)c1cc(-c2ccncc2)nc2ccccc12 (configuration not stated)	none
O=C(NC1CCCC1)C1CCN(S(=O)(=O)c2ccccc2)CC1	none
CC(=O)[C@@]1(O)CC[C@H]2[C@@H]3C[C@H](C)C4=CC(=O)C=C[C@]4(C)[C@@]3(F)[C@@H](O)C[C@@]21C	DNMT1 inh 79.7 | DNMT1 confirm inactive | Beacon interf inactive
CC(C)NC1(C(N)=O)CCNCC1	none
Cc1ccccc1C(=O)Nc1ccc(C(=O)NNC(=O)CCCOc2ccc(Cl)cc2Cl)cc1	none
O=C(O)CCN1C(=O)/C(=C\c2ccc(OCc3ccccc3)c(OCc3ccccc3)c2)SC1=S	DNMT1 inh 98 | DNMT1 confirm inactive | Beacon interf inactive
COc1ccccc1C(=O)Cc1ccccc1	none
O=C(CC[C@H]1O[C@@H](n2cnc3c(NC(=O)c4ccccc4)ncnc32)[C@H](O)[C@@H]1O)NCc1nc2ccccc2[nH]1	DNMT1 inh 116.2, SUMO1-SIM PPI 43.9 (no result: Scp1 inh) | DNMT1 confirm inactive | Beacon interf inactive
CCOC(=O)c1c(C)[nH]c(C(=O)OCC(=O)Nc2ccc(OC)c(Cl)c2)c1C	none
CC(=O)Nc1ccc(S(=O)(=O)N2CCN(c3cc(C)nc4ccccc34)CC2)cc1	none
CCCOc1cc2c(C#N)c(N3CCCC3)nc(N)c2c(N)n1	DNMT1 inh 97, SUMO1-SIM PPI 51 | DNMT1 confirm inactive | Beacon interf inactive
O=C(NNC(=O)C12CC3CC(CC(Cl)(C3)C1)C2)c1csc(N2CCOCC2)n1	none
COc1ccc(NC(=O)Nc2ccc3c(c2)C(=O)N([C@@H](C)CO)C[C@@H](C)[C@@H](CN(C)S(=O)(=O)c2cn(C)cn2)O3)cc1	none
CCOC(=O)/C=c1/s/c(=C/c2ccc3cc(OC)ccc3c2)c(=O)n1CC(=O)NCC1CCCO1 (configuration not stated)	DNMT1 inh 53.8 | DNMT1 confirm inactive | Beacon interf inactive
CCCCCCC(NC(=O)Cc1ccc2ccccc2c1)C(=O)O (configuration not stated)	none
Cc1cccc(OCCCC(=O)NNC(=O)c2cccc(N(C)C)c2)c1	none
C=CC[C@@H](CC(=O)N[C@@H](CO)Cc1ccccc1)C(=O)N[C@H](COC(=O)[C@@H](CC=C)Cc1ccc(F)cc1)Cc1ccccc1	DNMT1 inh 62 | DNMT1 confirm inactive | Beacon interf inactive
O=C1C(Cl)=C(N2CCCC2)C(=O)N1c1ccccc1F	none
O=C(NCCCN1CCCC1)c1ccc2c(c1)N(Cc1cccc(Cl)c1)C(=O)c1ccccc1S2(=O)=O	none (no result: Scp1 inh)
O=C(CN1C(=O)c2ccccc2S1(=O)=O)c1ccc(Cl)cc1Cl	none
CCc1ccc(N(CC(=O)N2CCCC2)S(C)(=O)=O)cc1	none (no result: Scp1 inh)
N#Cc1ccccc1/C=N/Nc1nc(-c2ccccc2)c2cc(Br)ccc2n1	DNMT1 inh 73 | DNMT1 confirm inactive | Beacon interf inactive
CCCCn1nnnc1NCc1ccc(N2CCCC2)cc1	DNMT1 inh 69.7 | DNMT1 confirm inactive | Beacon interf inactive
Cc1ccc(-c2nnn(CC(=O)Nc3ccc4nn(-c5ccccc5)nc4c3)n2)o1	DNMT1 inh 50 | DNMT1 confirm inactive | Beacon interf inactive
O=C(Nc1ccc(O)c2c(=O)cc(-c3cccc(Cl)c3)oc12)c1ccccc1Cl	DNMT1 inh 54 | DNMT1 confirm inactive | Beacon interf inactive
C=CCC1NS(=O)(=O)OCC1C(C)C (configuration not stated)	DNMT1 inh 50 | DNMT1 confirm inactive | Beacon interf inactive
CCCCn1c(=O)[nH]c(=O)c2c1nc(-c1ccc(-c3ccccc3)cc1)n2C	none
CC(C)NC(=O)N1Cc2cc(C(=O)NC3CCC3)nc(-c3cccc(-c4cncnc4)c3)c2[C@H]1CCO	none (no result: Scp1 inh, STEP inh, DNMT1 inh)
COC(=O)C1CCN(C2CN(C3CCCCC3)S(=O)(=O)C2)CC1 (configuration not stated)	none (no result: Scp1 inh)
O=C(N/N=C/c1ccc(OC(=O)c2ccc(Br)cc2)cc1)c1ccncc1	DNMT1 inh 57.2 | DNMT1 confirm inactive | Beacon interf inactive
Cc1cc(NC(=O)CSc2nc3sc4c(c3c(=O)n2C)CCCC4)no1	DNMT1 inh 56 | DNMT1 confirm inactive | Beacon interf inactive
CC1(C)CC(NC(=O)c2ccccc2)CC(C)(C)N1	DNMT1 inh 101 | DNMT1 confirm inactive | Beacon interf inactive
CNC[C@@H]1Oc2ccc(NC(=O)Nc3c(C)noc3C)cc2CC(=O)N([C@H](C)CO)C[C@H]1C	none
COc1ccc2c(c1)c1c(c(=O)n(-c3ccc(C)cc3)c(=O)n1CC(=O)NCC1CCCO1)n2C (configuration not stated)	DNMT1 inh 98.0 (no result: Scp1 inh) | DNMT1 confirm inactive | Beacon interf inactive
NCCCC[C@@H]1NC(=O)c2cc([N+](=O)[O-])cc(F)c2NCCCC[C@@H](C(N)=O)NC(=O)CNC1=O	DNMT1 inh 103.8 | DNMT1 confirm inactive | Beacon interf inactive
